Experimental data pooled from the literature.
Compare with care: the assays were run in different laboratories.
Effect on: cell growth or viability

Compound | cell line | technique | tested at | time | endpoint | result
COc1ccc(-c2nc3ncccn3c2NC(C)(C)CC(C)(C)C)cc1O | MDA-MB-231 | MTT | 25 µM | 48 h | viability | 67.3%
CC(=O)OC[C@@]1(C)[C@H]2CC[C@@H]3CN(C(C)C)[C@@H](C4=CCOC4=O)C[C@H]3[C@]2(C)CC[C@H]1OC(C)=O | MRC5 | ATP luminescence | 25 µM | 72 h | cell death | -2.1%
COc1cccc2c1C(=O)c1c(O)c3c(c(O)c1C2=O)C[C@@](O)(C(=O)CO)C[C@@H]3O[C@H]1C[C@H](N)[C@H](O)[C@H](C)O1 | MDA-MB-231 | MTT | 25 µM | 48 h | viability | 33.8%
COc1cc(C)cc2oc(-c3ccccc3)cc(=O)c12 | HS27 | MTT |  | 24 h | CC50 | > 200 µM
CC1(C)OC[C@@]2(C)[C@H]3CC[C@@H]4CN(Cc5ccccc5C5CC5)[C@@H](C5=CCOC5=O)C[C@H]4[C@]3(C)CC[C@H]2O1 | MRC5 | ATP luminescence | 25 µM | 72 h | cell death | 16.7%
COc1cc2ccc(=O)oc2cc1OC | MRC5 | MTT |  | 24 h | IC50 | > 100 µM
COc1cc(OC)c2c(=O)cc(-c3ccc(Br)cc3)oc2c1 | HS27 | MTT |  | 24 h | CC50 | > 200 µM
C[C@]1(CO)[C@H]2CC[C@@H]3CN(Cc4cccs4)[C@@H](C4=CCOC4=O)C[C@H]3[C@]2(C)CC[C@H]1O | MRC5 | ATP luminescence | 25 µM | 72 h | cell death | -7.4%
Cc1cn([C@@H]2C[C@H](O)[C@@H](CNC(=O)Nc3ccc(-c4ccccc4)cc3)O2)c(=O)[nH]c1=O | MRC5 |  |  |  | CC50 | > 50 µM
COc1cc(OC)c2c(=O)cc(-c3ccccc3)oc2c1-c1c(OC)cc(OC)c2c(=O)cc(-c3ccccc3)oc12 | HS27 | MTT |  | 24 h | CC50 | > 200 µM
COc1ccc(S(=O)(=O)ON=C2C=C(C)C(=O)C(C)=C2)cc1 | MDA-MB-231 |  |  |  | CC50 | 1.03 µM
C[C@]1(CO)[C@H]2CC[C@@H]3CN(Cc4ccco4)[C@@H](C4=CCOC4=O)C[C@H]3[C@]2(C)CC[C@H]1O | MRC5 | ATP luminescence | 25 µM | 72 h | cell death | -0.1%
